Data set [1] relates to Fruit. Briefly: Drug uptake in Solanum lycopersicum (tomato) fruit peel after 60 to 151 days post germination by GC-ECD analysis. Type of data set: ADME. The essentials: (§1)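 Organically grown tomatoes: seeded October 2000 in a pine-needle-enriched plot (period 1), transplanted in November to an unamended plot (periods 2–3), harvested March 2001. Tissues were blender-homogenized and analyzed by GC-ECD on a 30 m SPB-5 capillary column, with helium carrier at 1.5 mL/min. Quantified against external OCP standards as mean ng/g dry wt; LODs were 0.12–0.4 ng/g dry wt; samples were run in duplicate.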

Data set [2] deals with Stem. Description: Drug uptake in Solanum lycopersicum (tomato) stem after 1 to 15 days post germination by GC-ECD analysis. Type of data set: ADME. The method in brief: as §1
A short description of data set [3]: Root bioconcentration factor assessed as compound concentration in tomato plant dry mass to compound concentration in soil dry mass after 1 to 15 days post germination. The method in brief: (§2)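 Root bioconcentration factor is the mean OCP concentration in tomato roots divided by the mean concentration in bulk soil, both on a dry weight basis. Both matrices were analyzed by GC-ECD with external standard quantification. Period 1 was in a pine-needle-enriched seedbed plot and periods 2–3 in an unamended transplant plot. Soil water content was measured by oven drying at 110 °C.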

The subject of data set [4] is Stem. Description: Drug uptake in Solanum lycopersicum (tomato) stem after 60 to 151 days post germination by GC-ECD analysis. In kind it is ADME. The essentials: as §1
Data set [5] concerns Leaf. Description: Drug uptake in Solanum lycopersicum (tomato) leaves after 16 to 59 days post germination by GC-ECD analysis. In kind it is ADME. The method in brief:
as §1

Data set [6] has as its system Root. Briefly: Drug uptake in Solanum lycopersicum (tomato) root after 16 to 59 days post germination by GC-ECD analysis. In kind it is ADME. The method in brief:
as §1

Data set [7] has as its system Leaf. Description: Drug uptake in Solanum lycopersicum (tomato) leaves after 60 to 151 days post germination by GC-ECD analysis. Type of data set: ADME. The method in brief:
as §1

For data set [8], the system named is Fruit. Briefly: Drug uptake in Solanum lycopersicum (tomato) fruit flesh after 60 to 151 days post germination by GC-ECD analysis. Type of data set: ADME. The method in brief: as §1
Data set [9] is described as follows: Root bioconcentration factor assessed as compound concentration in tomato plant dry mass to compound concentration in soil dry mass after 16 to 59 days post germination. The essentials:
as §2

Data set [10] has as its system Root. Description: Drug uptake in Solanum lycopersicum (tomato) root after 60 to 151 days post germination by GC-ECD analysis. In kind it is ADME. The essentials: as §1
A short description of data set [11]: Octanol-water partition coefficient, log KOW of the compound. In kind it is physicochemical. The conditions noted are these: read-out: log KOW.
The subject of data set [12] is Leaf. Description: Drug uptake in Solanum lycopersicum (tomato) leaves after 1 to 15 days post germination by GC-ECD analysis. Type of data set: ADME. The essentials: as §1
The test system of data set [13] is Root. Description: Drug uptake in Solanum lycopersicum (tomato) root after 1 to 15 days post germination by GC-ECD analysis. Type of data set: ADME. The essentials:
as §1

In data set [14] the test system is Stem. Briefly: Drug uptake in Solanum lycopersicum (tomato) stem after 16 to 59 days post germination by GC-ECD analysis. Type of data set: ADME. The essentials: as §1
Data set [15] is described as follows: Root bioconcentration factor assessed as compound concentration in tomato plant dry mass to compound concentration in soil dry mass after 60 to 151 days post germination. The essentials:
as §2

Structures are written as SMILES. Where a name gives a salt, the structure may show the parent alone.

`O=S1OC[C@@H]2[C@H](CO1)[C@@]1(Cl)C(Cl)=C(Cl)[C@]2(Cl)C1(Cl)Cl` (stereo partly drawn) [ALPHA-ENDOSULFAN]: the Drug uptake was determined as 12.3 ng/g in the data set on Fruit [1]; 1.2 ng/g in the data set on Stem [2]; 0.9 ng/g in the data set with Stem [4]; 1.5 ng/g with Leaf [5]; 1.3 ng/g in the data set on Root [6]; 3.5 ng/g in the data set with Leaf [7]. In addition, the Drug uptake amounted to 4.5 ng/g with Fruit [8]; 0.3 ng/g with Root [10]; 1 ng/g in the data set on Leaf [12]; 0.8 ng/g with Root [13]; 0.9 ng/g in the data set with Stem [14]. Besides, the Ratio in data set [3] amounted to 10; in data set [9], 18.6; in data set [15], 4.3. The logP in data set [11] is < 4.
Take `Cl[C@H]1[C@H](Cl)[C@H](Cl)[C@@H](Cl)[C@H](Cl)[C@H]1Cl` [ALPHA-HEXACHLOROCYCLOHEXANE]: the Drug uptake in the data set with Fruit [1] was found to be 1.4 ng/g; with Stem [2] it was 1.7 ng/g; in the data set on Stem [4], 1.3 ng/g; with Leaf [5] it was 0.8 ng/g; in the data set with Root [6] it was 0.4 ng/g; in the data set with Leaf [7] it was 0.6 ng/g. For the same compound, the Drug uptake in the data set with Fruit [8] is recorded as 7.4 ng/g; with Root [10], 1.3 ng/g; with Leaf [12], 1.2 ng/g; with Root [13], 1.9 ng/g; in the data set on Stem [14], 1.1 ng/g. Moreover, the Ratio in data set [3] was found to be 9.5; in [9], 4; in data set [15], 13. Moreover, the logP in data set [11] is < 4.
For the compound `O=S1OC[C@@H]2[C@H](CO1)[C@]1(Cl)C(Cl)=C(Cl)[C@]2(Cl)C1(Cl)Cl` (stereo partly drawn) [BETA-ENDOSULFAN], the Drug uptake in the data set on Fruit [1] stood at 10.8 ng/g; in the data set with Stem [2] it was 1.1 ng/g; in the data set on Stem [4], 1.6 ng/g; in the data set on Leaf [5], 2.9 ng/g; in the data set with Root [6], 0.9 ng/g; in the data set with Leaf [7] it was 3.3 ng/g. Further, the Drug uptake with Fruit [8] was found to be 6.6 ng/g; with Root [10], 0.9 ng/g; in the data set with Leaf [12], 1.1 ng/g; with Root [13], 2 ng/g; in the data set on Stem [14], 3.2 ng/g. Further, the Ratio in data set [3] was 50; in [9], 15; in data set [15], 15. In addition, the logP in data set [11] was < 4.
As for `Cl[C@H]1[C@H](Cl)[C@@H](Cl)[C@H](Cl)[C@@H](Cl)[C@@H]1Cl` [BETA-HEXACHLOROCYCLOHEXANE], the Drug uptake is 1.5 ng/g in the data set on Fruit [1]; 8.9 ng/g in the data set on Stem [2]; 2.1 ng/g in the data set on Stem [4]; 2.2 ng/g with Leaf [5]; 1.1 ng/g with Root [6]; 1.6 ng/g in the data set with Leaf [7]. In addition, the Drug uptake turned out to be 5.4 ng/g in the data set on Fruit [8]; 1.2 ng/g in the data set on Root [10]; 4.2 ng/g with Leaf [12]; 3.7 ng/g in the data set on Root [13]; 4.2 ng/g in the data set with Stem [14]. For the same compound, the Ratio is 9.2 in data set [3], 2.7 in [9] and 3 in [15]. Also, the logP in data set [11] is < 4.
Consider `Clc1ccc(C(c2ccc(Cl)cc2)C(Cl)(Cl)Cl)cc1` [CHLOROPHENOTHANE], for which the Drug uptake in the data set with Fruit [1] was determined as 8.8 ng/g; in the data set on Stem [2], 9.4 ng/g; in the data set with Stem [4], 6.8 ng/g; with Leaf [5], 8.24 ng/g; in the data set with Root [6] it was 2.5 ng/g; in the data set with Leaf [7], 2.3 ng/g. Further, the Drug uptake is reported as 29.2 ng/g with Fruit [8]; 7.3 ng/g in the data set with Root [10]; 8.9 ng/g with Leaf [12]; 19.2 ng/g in the data set with Root [13]; 10.5 ng/g in the data set on Stem [14]. Moreover, the Ratio in [3] worked out at 2.6. Further, the logP in data set [11] was > 6.
For `Cl[C@H]1[C@H](Cl)[C@@H](Cl)[C@H](Cl)[C@@H](Cl)[C@H]1Cl` [DELTA-HEXACHLOROCYCLOHEXANE], the Drug uptake came out at 1.4 ng/g in the data set on Fruit [1]; 4.7 ng/g with Stem [2]; 1.6 ng/g in the data set on Stem [4]; 1.1 ng/g in the data set with Leaf [5]; 0.8 ng/g in the data set on Root [6]; 1.2 ng/g with Leaf [7]. Besides, the Drug uptake is 2.3 ng/g with Fruit [8]; 1.7 ng/g in the data set with Root [10]; 2.4 ng/g in the data set with Leaf [12]; 3.7 ng/g in the data set with Root [13]; 3.6 ng/g with Stem [14]. Besides, the Ratio came out at 18.5 in [3], 0.7 in data set [9] and 1.5 in [15]. In [11], the logP is < 4.
`ClC(Cl)=C(c1ccc(Cl)cc1)c1ccc(Cl)cc1` [DICHLORODIPHENYLDICHLOROETHYLENE]: the Drug uptake in the data set with Fruit [1] is 3.2 ng/g; with Stem [2], 7.4 ng/g; with Stem [4] it was 1.8 ng/g; in the data set on Leaf [5], 2.2 ng/g; in the data set with Root [6], 23.2 ng/g; in the data set on Leaf [7], 6 ng/g. The Drug uptake with Fruit [8] turned out to be 6.4 ng/g; with Root [10] it was 2.4 ng/g; in the data set with Leaf [12], 2.8 ng/g; in the data set with Root [13], 9.1 ng/g; in the data set with Stem [14] it was 8.6 ng/g. Also, in data set [3], the Ratio was 5.3.
Consider `O=S1(=O)OCC2C(CO1)C1(Cl)C(Cl)=C(Cl)C2(Cl)C1(Cl)Cl` (stereo not given) [ENDOSULFAN SULFATE], for which the Drug uptake with Fruit [1] was determined as 80.6 ng/g; with Stem [2], 246.9 ng/g; with Stem [4], 82.1 ng/g; in the data set with Leaf [5] it was 48.2 ng/g; with Root [6] it was 21.1 ng/g; in the data set with Leaf [7], 38.2 ng/g. Besides, the Drug uptake with Fruit [8] is listed as 305.5 ng/g; in the data set on Root [10], 71.4 ng/g; in the data set with Leaf [12], 126.5 ng/g; in the data set with Root [13], 151.6 ng/g; in the data set with Stem [14] it was 99.7 ng/g. The Ratio was found to be 9.2 in data set [3], 1.3 in data set [9] and 4.5 in data set [15]. The logP in [11] was < 4.
Regarding `Cl[C@H]1[C@H](Cl)[C@@H](Cl)[C@@H](Cl)[C@H](Cl)[C@H]1Cl` [LINDANE], the Drug uptake with Fruit [1] came out at 2.1 ng/g; in the data set with Stem [2], 27.5 ng/g; in the data set on Stem [4], 4.6 ng/g; in the data set on Leaf [5], 4 ng/g; in the data set with Root [6], 4.7 ng/g; with Leaf [7], 0.9 ng/g. For the same compound, the Drug uptake was 14.4 ng/g in the data set on Fruit [8]; 3.9 ng/g in the data set with Root [10]; 9.9 ng/g with Leaf [12]; 16.2 ng/g with Root [13]; 9.4 ng/g in the data set on Stem [14]. Besides, the Ratio in [3] was determined as 12.3; in data set [9], 3.9; in data set [15], 3.2. For the same compound, the logP in data set [11] was < 4.
